Measured values taken from ChEMBL document CHEMBL1157197, “Design, synthesis and trypanocidal activity of lead compounds based on inhibitors of parasite glycolysis” (Bioorg Med Chem, 2008).

What was measured:
[1] = molecular target: T1, ATP-dependent 6-phosphofructokinase (Trypanosoma brucei, UniProt O15648); assay: Inhibition of Trypanosoma brucei phosphofructokinase
T1 sequence (O15648 whole entry): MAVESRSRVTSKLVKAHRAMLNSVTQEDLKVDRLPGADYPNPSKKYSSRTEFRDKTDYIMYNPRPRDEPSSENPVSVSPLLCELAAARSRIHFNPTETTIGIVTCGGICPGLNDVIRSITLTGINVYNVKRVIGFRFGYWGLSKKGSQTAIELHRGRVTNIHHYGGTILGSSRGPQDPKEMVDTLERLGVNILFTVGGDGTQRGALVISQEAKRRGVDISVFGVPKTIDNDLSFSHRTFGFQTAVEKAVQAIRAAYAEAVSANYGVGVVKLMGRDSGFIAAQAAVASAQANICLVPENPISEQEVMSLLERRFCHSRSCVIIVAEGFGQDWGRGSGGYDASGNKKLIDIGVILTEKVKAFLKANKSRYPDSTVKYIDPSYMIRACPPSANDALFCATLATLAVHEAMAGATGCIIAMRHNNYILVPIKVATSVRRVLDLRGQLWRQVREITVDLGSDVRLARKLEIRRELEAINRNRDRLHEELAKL

[2] = molecular target: T2, Pyruvate kinase (Leishmania mexicana) (UniProt Q27686); assay: Inhibition of Leishmania mexicana pyruvate kinase assessed as enzyme residual activity at 5 mM
T2 sequence (whole entry): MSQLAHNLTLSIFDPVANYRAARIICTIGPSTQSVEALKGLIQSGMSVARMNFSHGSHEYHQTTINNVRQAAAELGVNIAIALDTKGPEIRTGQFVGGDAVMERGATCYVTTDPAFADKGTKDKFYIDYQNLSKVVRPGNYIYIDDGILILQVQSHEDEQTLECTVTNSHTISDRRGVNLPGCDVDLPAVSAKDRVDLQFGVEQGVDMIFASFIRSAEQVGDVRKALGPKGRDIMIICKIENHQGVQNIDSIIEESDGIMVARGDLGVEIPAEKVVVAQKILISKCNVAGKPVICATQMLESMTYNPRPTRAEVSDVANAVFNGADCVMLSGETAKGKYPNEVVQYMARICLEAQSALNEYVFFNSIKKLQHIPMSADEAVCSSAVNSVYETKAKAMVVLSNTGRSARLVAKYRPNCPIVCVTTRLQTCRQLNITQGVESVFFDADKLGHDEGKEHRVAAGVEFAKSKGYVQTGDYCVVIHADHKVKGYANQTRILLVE

[3] = molecular target: T3, ATP-dependent 6-phosphofructokinase (Trypanosoma brucei) (UniProt O15648); assay: Inhibition of Trypanosoma brucei phosphofructokinase assessed as enzyme residual activity at 1 mM
T3 sequence (whole entry): T1 sequence (O15648 whole entry)

Trypanosoma brucei = assay: Antiparasitic activity against Trypanosoma brucei strain 427; format: functional; details: read-out: ED50 (the source's name)
Outline: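 Cultured bloodstream-form Trypanosoma brucei brucei strain 427 exposed to compounds in vitro; ED50 reported.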

[4] = molecular target: T3, ATP-dependent 6-phosphofructokinase (Trypanosoma brucei); assay: Inhibition of Trypanosoma brucei phosphofructokinase assessed as enzyme residual activity at 5 mM

IC50 [1] [µM]	Activity [2] [%]	Activity [3] [%]	EC50 (Trypanosoma brucei) [µM]	Activity [4] [%]	Compound
80	88.2	4.7	35	–	O=C(NC1CCCCCC1)[C@H]1O[C@H](CNCc2ccc(Cl)c(Cl)c2)[C@@H](O)[C@@H]1O
23	–	0.9	30	–	O=C(NCc1ccc(Cl)c(Cl)c1)[C@H]1O[C@H](CNCc2ccc(Cl)c(Cl)c2)[C@@H](O)[C@@H]1O
50	–	2	110	–	C=CCNC(=O)[C@H]1O[C@H](CNCc2ccc(Cl)c(Cl)c2)[C@@H](O)[C@@H]1O
410	43	–	130	5	OC[C@H]1O[C@H](CNCc2ccc(Cl)c(Cl)c2)[C@@H](O)[C@@H]1O
